Compound activity (PubChem BioAssay)
Most compounds without a hit are left out; they make up all but 2.5% or so of the library.
Tb MetRS inh: blocks T. brucei methionyl-tRNA synthetase activity; AID 624268; actives 0.4% (n = 360,000); purified T. brucei MetRS, ATP depletion, Kinase-Glo luminescence; inhibition, % at 11.9 µM;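 active = inhibition above a per-plate cutoff of the control wells' mean inhibition plus 3 SD, cut at about 5.5% in these data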
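Dosing: 11.9 µM compound single dose, 0.9% DMSO; Assay system: purified T. brucei MetRS enzyme; Measured by: Kinase-Glo luciferase luminescence reporting remaining unconsumed ATP; Schedule: 15 min plus 2 h at 25 °C.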
NALP1 yeast inh: NALP1 inhibition; AID 2071; actives 0.61% (n = 280,000); inhibition, % at 10 µM; S. cerevisiae NALP1/ASC/caspase-1 growth, X-gal OD620, 72 h; in the data active = inhibition mostly above about 24%, no sharp cut-off; inactive = mostly below about 32%
MC4R barr agon: human MC4R agonism via beta-arrestin | P32245 | U2OS MC4R beta-arrestin complementation, luminescence; percent of melanotan II response, DMSO zero | activation, % at 8.9 µM | actives 0.98% (n = 360,000);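 active = activation above a per-plate cutoff, the mean activation of sample wells on that plate plus 3 SD, cut at about 8% in these data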
Target sequence (P32245 whole entry, looked up): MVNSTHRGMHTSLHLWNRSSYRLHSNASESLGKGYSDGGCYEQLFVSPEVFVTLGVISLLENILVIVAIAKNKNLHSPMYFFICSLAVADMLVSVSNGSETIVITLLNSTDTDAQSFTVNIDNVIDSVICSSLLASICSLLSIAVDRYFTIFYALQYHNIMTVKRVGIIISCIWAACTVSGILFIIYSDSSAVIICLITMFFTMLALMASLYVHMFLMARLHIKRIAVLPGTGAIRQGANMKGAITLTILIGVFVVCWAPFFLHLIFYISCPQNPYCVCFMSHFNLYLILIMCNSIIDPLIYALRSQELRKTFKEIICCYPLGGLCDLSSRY
MC4R antagonist: antagonists of human melanocortin 4 receptor (MC4R). MC4R-expressing cells, MTII-stimulated cAMP, LANCE TR-FRET. inhibition, % at 6.5 µM. actives 0.48% (n = 360,000);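 active = inhibition above its plate's cutoff, the mean of tested wells on that plate plus 3 SD, cut at about 29% in these data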
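System – human MC4R-expressing U2OS cells · Also added – Melanotan II · Dosing – one concentration, 6.5 µM nominal · Timing – 30-min compound, 1-h challenge, 1-h detection, room temperature · Measured by – Eu-cAMP/anti-cAMP TR-FRET, emission 671 nm · Replicates – singlicate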
Bfl-1 A1 inh: inhibitors of the anti-apoptotic protein A1, read as caspase activation | MEF A1-2A-BIM cells, Caspase-Glo 3/7 luminescence, 3 h; percent of clofoctol response, vehicle zero | caspase activation, % (concentration not given with the values) | actives 0.066% (n = 330,000) | AID 2462;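 active = over half of replicate activation scores above 10%, or exactly half above 10 with the replicate mean above 10; inconclusive = replicate mean below 10 yet half the replicates above 10; inactive = over half of replicates below 10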
NLRP3 yeast inh: NALP3 inhibition in yeast; Yeast reconstituted NLRP3/ASC/caspase-1, beta-gal luminescence, 24 h; inhibition, % at 10 µM; actives 0.39% (n = 330,000); AID 2825;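 active = inhibition of 50% or more; inactive = inhibition below 50%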
U2OS cAMP counter: nonselective cAMP signaling inhibitor, MC4R antagonist counter-screen; inhibition, % at 6.5 µM; actives 26% (n = 1,600); parental U2OS, forskolin cAMP, LANCE TR-FRET; shares compounds with MC4R antagonist;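 active = mean inhibition over triplicates above the low-control well mean plus 3 SD, set per campaign, cut at about 13% in these data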;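 note: signal is single emission at 671 nm which falls as cellular cAMP rises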
MC4R cAMP antag: human MC4R cAMP antagonism confirmation. shares compounds with MC4R antagonist. inhibition, % at 6.5 µM. actives 27% (n = 1,600). MC4R-expressing cells, MTII-stimulated cAMP, TR-FRET; in the data active = inhibition above about 29%
Large screens that a line does not name were inactive (follow-up assays come after a bar, where shown).

Cc1c(C(=O)OCC(=O)Nc2ccc(S(N)(=O)=O)cc2)oc2c1ccc1ccccc12	MC4R antagonist 35 | U2OS cAMP counter inactive | MC4R cAMP antag inactive
CCCN(C(=O)CSc1nnc2ccccn12)C1CCS(=O)(=O)C1 (stereo not drawn)	none (no result: NALP1 yeast inh)
O=C(COC(=O)c1cnc(Cl)c(Cl)c1)NC1CCCCCC1	MC4R antagonist 29.2 (no result: NALP1 yeast inh, Bfl-1 A1 inh) | U2OS cAMP counter 26.8 | MC4R cAMP antag 47.9
C[C@H](CO)N1C[C@H](C)[C@@H](CN(C)C(=O)Nc2ccc(C(F)(F)F)cc2)Oc2c(NC(=O)Nc3ccc(C(F)(F)F)cc3)cccc2C1=O	none (no result: NALP1 yeast inh)
Cc1ccccc1NC(=S)N(CCN1CCCCC1)Cc1ccco1	MC4R antagonist 31 | U2OS cAMP counter inactive | MC4R cAMP antag inactive
Cc1[nH]nc(S(=O)CC(=O)O)c1[N+](=O)[O-] (stereo not drawn)	MC4R antagonist 31.4 | U2OS cAMP counter inactive | MC4R cAMP antag inactive
CCCN(C(=O)Cc1csc(-c2ccccc2)n1)C1CCS(=O)(=O)C1 (stereo not drawn)	none (no result: NALP1 yeast inh)
CC1CCCC(NC(=O)COC(=O)COc2ccc(C#N)cc2)C1C (stereo not drawn)	MC4R antagonist 36.5 (no result: NALP1 yeast inh) | U2OS cAMP counter inactive | MC4R cAMP antag inactive
Cc1ccc(C)c(NC(=S)N2CCC(C(=O)c3ccc(F)cc3)CC2)c1	none (no result: NALP1 yeast inh, Bfl-1 A1 inh, NLRP3 yeast inh)
O=C1CCCN1c1ccc(S(=O)(=O)Nc2cccnc2)cc1	MC4R antagonist 28.9 | U2OS cAMP counter inactive | MC4R cAMP antag inactive
CCOC(=O)c1ccc(NC(=O)NCc2ccccc2OC)cc1	MC4R antagonist 30.4 | U2OS cAMP counter inactive | MC4R cAMP antag inactive
O=C(Nc1ccccn1)c1ccc(S(=O)(=O)N2CCCCC2)cc1	none (no result: NALP1 yeast inh)
CCCNC(=O)c1ccc(N2CCC3(CC2)CC(c2ccccc2)=NO3)c(NC(=O)c2ccco2)c1	MC4R antagonist 33 | U2OS cAMP counter inactive | MC4R cAMP antag inactive
C[C@@H]1CN([C@@H](C)CO)C(=O)CCCn2nncc2CO[C@H]1CN(C)Cc1cccnc1	MC4R antagonist 28.5 (no result: NALP1 yeast inh, Bfl-1 A1 inh, NLRP3 yeast inh) | U2OS cAMP counter inactive | MC4R cAMP antag inactive
CCOc1cccc(C2/C(=C(/O)c3ccc4c(c3)CC(C)O4)C(=O)C(=O)N2CCN2CCOCC2)c1 (stereo not drawn)	MC4R antagonist 38.1 | U2OS cAMP counter inactive | MC4R cAMP antag inactive
NNC(=O)CNC(=O)C12CC3CC(CC(C3)C1)C2	MC4R antagonist 29 | U2OS cAMP counter inactive | MC4R cAMP antag inactive
COc1ccccc1CNS(=O)(=O)c1ccc2c(c1)CC(C)N2C(=O)C1CCC1 (stereo not drawn)	none
C/C(NCCc1ccccc1)=C1/CCOC1=O	none (no result: NALP1 yeast inh, Bfl-1 A1 inh, NLRP3 yeast inh)
O=[N+]([O-])c1cc(-c2csc(NCCc3nc4cc(Cl)c(Cl)cc4n3CCCO)n2)ccc1Cl	MC4R antagonist 33.2 (no result: NALP1 yeast inh) | U2OS cAMP counter 15.6 | MC4R cAMP antag inactive
CCCCOc1ccc(C(=O)Nc2cccc(-n3cnnn3)c2)cc1OC	none
CC(C)(C)OC(=O)[C@H](Cc1ccccc1)NC(=O)c1nc[nH]c1C(=O)NC1CCN(C(=O)OC(C)(C)C)CC1	MC4R antagonist 37 | U2OS cAMP counter inactive | MC4R cAMP antag inactive
CCc1nnc(NS(=O)(=O)c2ccc(NC(=O)c3cc(Cl)ccc3[N+](=O)[O-])cc2)s1	none
COc1ccc(NC(=O)C2CCCN(S(C)(=O)=O)C2)cc1OC (stereo not drawn)	none
CC(OC(=O)CSc1ccccc1)C(=O)NC1CCCCC1C (stereo not drawn)	none (no result: NALP1 yeast inh, Bfl-1 A1 inh)
Cc1ccc(S(=O)(=O)N2[C@@H](c3ccccc3F)C(C(=O)O)=CC[C@H]2c2ccc(Cl)c(Cl)c2)cc1	none (no result: NALP1 yeast inh)
c1ccc(CNc2ncnc3ccccc23)cc1	none
CCOc1ccccc1NC(=O)COC(=O)CN(C)S(=O)(=O)c1ccc(C)cc1	none
CN(c1ccccc1)c1nc(N)c([N+](=O)[O-])c(NCc2ccccc2)n1	none
COc1cccc(-c2nn(-c3ccc(F)cc3)cc2C(=O)NCC2CCCO2)c1 (stereo not drawn)	none (no result: NALP1 yeast inh)
O=S1c2ccccc2Sc2ccccc21	none (no result: NALP1 yeast inh, Bfl-1 A1 inh, NLRP3 yeast inh)
O=C(COC(=O)c1cnc(Cl)c(Cl)c1)NC1CCCC1	MC4R antagonist 29.4 (no result: NALP1 yeast inh, Bfl-1 A1 inh, NLRP3 yeast inh) | U2OS cAMP counter 22.1 | MC4R cAMP antag 32.6
Cc1cc(NC(=O)COC(=O)CNS(=O)(=O)c2ccc(C)c(C)c2)no1	MC4R antagonist 47 | U2OS cAMP counter 14 | MC4R cAMP antag 30
CC(=O)c1cccc(NC(=S)NC(=O)c2ccc(C)cc2)c1	none
O=C1/C(=C\c2ccc(Cl)c(Cl)c2)CN(C(=O)CCN2CCOCC2)C/C1=C/c1ccc(Cl)c(Cl)c1	MC4R antagonist 36.8 (no result: NALP1 yeast inh, Bfl-1 A1 inh, NLRP3 yeast inh) | U2OS cAMP counter 25.8 | MC4R cAMP antag 30.6
CCCCn1c(SCC(=O)c2ccc(O)c(O)c2)nc2ccsc2c1=O	none
O=C(CCC(=O)Nc1ccc(F)cc1)N/N=C/c1cccnc1	none
Cc1c(N/N=C(\C#N)C(=O)c2ccc(Cl)cc2)c(=O)n(-c2ccccc2)n1C	none (no result: NLRP3 yeast inh)
O=C(COC(=O)c1cnc(Cl)c(Cl)c1)NCCC1=CCCCC1	MC4R antagonist 37.9 | U2OS cAMP counter 27.6 | MC4R cAMP antag 35.7
CC(c1ccccc1)n1c(SCC(=O)N2CC(=O)Nc3ccccc32)nc2ccccc2c1=O (stereo not drawn)	MC4R antagonist 32.7 | U2OS cAMP counter inactive | MC4R cAMP antag inactive
CC(=O)Nc1ccc(S(=O)(=O)NN=CCCc2ccccc2)cc1	none (no result: NALP1 yeast inh, Bfl-1 A1 inh, NLRP3 yeast inh)
COc1ccc(CO[C@@H]2O[C@H](CO)[C@@H](O)[C@H](O)[C@H]2NC(C)=O)cc1OC	none
